# Experimental data of several laboratories.
# Compare with care: the assays were run in different laboratories.
# Method: competition with immobilised ligand
# JAK2 JH1: Tyrosine-protein kinase JAK2, JH1 (JAK2, Homo sapiens, UniProt O60674)
SMILES,target,assay,conditions,remaining binding
COc1ccc2cc(OCC3(C(=O)O)CN(C(=O)c4ccc(F)cc4)C3)ccc2c1,JAK2 JH1,cell-free assay,1 µM,89%
N[C@@H]1CCN(c2nccc(-c3cnn4ncccc34)n2)C1,JAK2 JH1,cell-free assay,1 µM,100%
O=C(c1ccc(Nc2ncc(Cl)c(-c3cc4ccccc4s3)n2)cc1)N1CCC(N2CCCC2)CC1,JAK2 JH1,binding,1 µM,0%
FC(F)(F)Oc1cccc(-c2cnc3ccc(-c4ccncc4)nn23)c1,JAK2 JH1,cell-free assay,5 µM,56%
N#Cc1ccccc1CSc1nnc2c(n1)[nH]c1ccccc12,JAK2 JH1,binding,10 µM,100%
CN(C)c1nccc(-c2cnc3ncccn23)n1,JAK2 JH1,cell-free assay,1 µM,80%
CN(C)C(=O)Cn1cc(-c2nc([C@@](C)(c3ccc(-c4cnc(N)nc4)cc3)C3CC3)no2)cn1,JAK2 JH1,cell-free assay,1 µM,73%
COc1ncc2cc3ccccc3nc2c1C#N,JAK2 JH1,cell-free assay,5 µM,88%
c1cncc(-c2cccc(Nc3nccc(NC4CCCCC4)n3)c2)c1,JAK2 JH1,binding,10 µM,0.05%
O=C(NCCCN1CCOCC1)c1ccc(Nc2nccc(-c3cc4ccccc4s3)n2)cc1,JAK2 JH1,binding,1 µM,0.4%
CC(=O)N1CCC(c2ccc(C(=O)NC3=NCCN3)cc2C(F)(F)F)CC1,JAK2 JH1,cell-free assay,1 µM,100%
CC1CCCN1c1nccc(-c2cnn3ncccc23)n1 (stereo not shown),JAK2 JH1,cell-free assay,1 µM,98%
CCc1ccccc1C(=O)Nc1n[nH]c2c(C)c(F)c(C3C(C#N)=C(C)N(C)C(C)=C3C#N)cc12,JAK2 JH1,cell-free assay,1 µM,100%
C[C@@H]1CN(c2ccc3ncc(-c4ccc5[nH]nc(C6CC6)c5c4)n3n2)C[C@H](C)O1,"Tyrosine-protein kinase JAK2 (JAK2, Homo sapiens, UniProt O60674)",binding,50 nM,100%
O=C(NCCCN1CCOCC1)c1ccc(Nc2ncc(Cl)c(-c3ccc(Cl)s3)n2)cc1,JAK2 JH1,binding,1 µM,2.9%
COc1ccc2c(O[C@@H]3C[C@H]4C(=O)N[C@]5(C(=O)O)CC5/C=C\CCCCC[C@H](NC(=O)OC5CCCC5)C(=O)N4C3)cc(-c3csc(NC(=O)C(C)C)n3)nc2c1C (stereo partly shown),JAK2 JH1,cell-free assay,1 µM,64%
CNC(=O)[C@@H]1CC[C@@H](n2c(-c3ccc4cnccc4c3)nc3ccc(C(=O)NCc4cccc(C(N)=O)c4)cc32)C1,JAK2 JH1,binding,1 µM,100%
O=C(NCC1CCOCC1)c1n[nH]cc1NC(=O)c1c(F)cccc1F,JAK2 JH1,binding,1 µM,85%
O=C(Nc1cccnn1)N1CCC(=Cc2cccc(Oc3ccc(C(F)(F)F)cn3)c2)CC1,JAK2 JH1,cell-free assay,1 µM,100%
